Measurements from ChEMBL document CHEMBL1133762, “Aureobasidins: structure-activity relationships for the inhibition of the human MDR1 P-glycoprotein ABC-transporter” (J Med Chem, 2000).
Values after ≈ are worked out from the molar mass of the structure shown.

Experiments:
[1] = test system: Saccharomyces cerevisiae; experiment: Minimum growth-inhibitory concentration against Saccharomyces cerevisiae ATCC 9763 by agar dilution method by the suspension of a fungi containing ~5 x 10e (7) cells/mL.; type: functional
Summary of the method: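 Agar dilution on Sabouraud–dextrose agar plates with graded compound concentrations. A loopful of yeast suspension (about 5 × 10⁷ cells/mL) was streaked on the surface. Plates were incubated at 30 °C for 3 days. MIC is the lowest concentration with no detectable growth.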

[2] = molecular target: P-glycoprotein (ABCB1, MDR1) (Homo sapiens, UniProt P08183); experiment: (§1) Human MDR1 Pgp inhibitory activity by using standard calcein-AM efflux method with the human leukemia CEM cells.; type: cell-based, CCRF-CEM; settings: probe calcein-AM
Chain of P-glycoprotein (ABCB1, MDR1) (P08183 whole entry): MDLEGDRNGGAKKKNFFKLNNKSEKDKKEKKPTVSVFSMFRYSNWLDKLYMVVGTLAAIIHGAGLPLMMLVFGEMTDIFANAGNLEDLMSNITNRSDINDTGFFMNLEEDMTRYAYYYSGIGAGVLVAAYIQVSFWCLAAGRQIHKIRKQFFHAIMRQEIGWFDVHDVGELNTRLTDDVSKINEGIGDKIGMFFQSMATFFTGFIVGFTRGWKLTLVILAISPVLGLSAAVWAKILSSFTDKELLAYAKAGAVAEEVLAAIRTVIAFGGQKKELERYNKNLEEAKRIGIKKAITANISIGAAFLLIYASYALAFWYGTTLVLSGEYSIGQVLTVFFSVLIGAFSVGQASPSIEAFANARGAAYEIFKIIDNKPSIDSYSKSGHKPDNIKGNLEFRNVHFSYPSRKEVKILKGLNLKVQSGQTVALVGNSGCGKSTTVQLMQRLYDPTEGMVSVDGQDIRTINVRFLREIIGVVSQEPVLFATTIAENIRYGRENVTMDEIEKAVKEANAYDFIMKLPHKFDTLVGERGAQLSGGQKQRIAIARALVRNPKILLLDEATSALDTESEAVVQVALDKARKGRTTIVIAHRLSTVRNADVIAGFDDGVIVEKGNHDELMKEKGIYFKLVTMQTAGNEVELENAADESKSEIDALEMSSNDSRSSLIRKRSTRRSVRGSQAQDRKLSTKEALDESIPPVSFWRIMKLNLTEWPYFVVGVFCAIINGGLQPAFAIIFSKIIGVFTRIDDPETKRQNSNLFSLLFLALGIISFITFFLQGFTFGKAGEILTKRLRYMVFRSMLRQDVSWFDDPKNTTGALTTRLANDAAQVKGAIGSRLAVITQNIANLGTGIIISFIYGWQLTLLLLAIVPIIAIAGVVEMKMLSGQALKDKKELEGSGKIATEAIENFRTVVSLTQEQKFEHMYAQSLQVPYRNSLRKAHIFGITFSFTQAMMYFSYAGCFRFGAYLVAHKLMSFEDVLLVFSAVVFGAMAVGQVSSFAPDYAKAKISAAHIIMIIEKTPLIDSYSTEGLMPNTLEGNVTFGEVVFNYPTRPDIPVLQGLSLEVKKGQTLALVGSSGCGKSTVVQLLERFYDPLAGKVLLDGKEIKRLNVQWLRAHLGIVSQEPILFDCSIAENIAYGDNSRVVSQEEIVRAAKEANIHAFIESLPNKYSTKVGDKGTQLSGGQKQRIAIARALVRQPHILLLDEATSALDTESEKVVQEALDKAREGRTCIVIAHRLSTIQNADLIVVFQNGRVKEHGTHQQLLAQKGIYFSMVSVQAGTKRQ

[3] = molecular target: T1, ATP-dependent translocase ABCB1 (Homo sapiens, UniProt P08183); experiment: as §1; type: cell-based, CCRF-CEM
T1 sequence (P08183 whole entry): as above

[4] = test system: Saccharomyces cerevisiae; experiment: Relative antifungal activity (against Saccharomyces cerevisiae) compared to AbA
[5] = molecular target: T1, ATP-dependent translocase ABCB1; experiment: Direct comparison of the antifungal activities with the relative Pgp-inhibitory potencies, calculated by comparing ug/mL IC50(or IC20).; type: functional
[6] = molecular target: T1, ATP-dependent translocase ABCB1
[7] = Antifungal activity was determined by its potency compared with that of AbA. Value is determined as ratio of AbA to the analogue.; type: functional
Summary of the method: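 Agar dilution MIC against S. cerevisiae ATCC 9763 on Sabouraud–dextrose agar plates containing graded compound concentrations. A loopful of about 5 × 10⁷ cells/mL suspension was streaked on the surface, and plates were incubated at 30 °C for 3 days. MIC was the lowest concentration with no detectable growth. The value is the AbA/analogue activity ratio.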

With `CC[C@H](C)[C@@H]1NC(=O)[C@@H]2CCCN2C(=O)[C@@H](C)N(C)C(=O)[C@H](Cc2ccc(OCC3CCCCC3)cc2)NC(=O)[C@H](C(C)C)N(C)C(=O)[C@@H]([C@@H](C)CC)OC(=O)[C@H](C(C)(C)O)N(C)C(=O)[C@H](CC(C)C)NC(=O)[C@H](C(C)C)N(C)C1=O` the MIC [1] was 1.6 mg/L (≈ 1.41 µM), the IC20 [2] was 0.64 µM and the IC50 [3] was 2.11 µM. For the same compound, the “antifungal AbA/analogue ratio” value [4] was 0.25 and the “Pgp AbA/analogue ratio” value [5] was 1.
`CC[C@@H](C)[C@@H]1NC(=O)[C@@H]2CCCN2C(=O)[C@H](Cc2ccccc2)N(C)C(=O)[C@H](Cc2ccccc2)NC(=O)[C@H](C(C)C)N(C)C(=O)[C@@H]([C@H](C)CC)OC(=O)[C@H](C(C)(C)O)N(C)C(=O)[C@H](CC(C)C)NC(=O)[C@H](C(C)C)N(C)C1=O` [AUREOBASIDIN A] gave an IC50 [6] of 2.27 µM.
Compound `CC[C@@H](C)[C@@H]1NC(=O)[C@@H]2CCCN2C(=O)[C@H](Cc2ccccc2)N(C)C(=O)[C@H](Cc2ccccc2)NC(=O)[C@H](C(C)C)N(C)C(=O)[C@@H]([C@@H](C)CC)OC(=O)CN(C)C(=O)[C@H](CC(C)C)NC(=O)[C@H](C(C)C)N(C)C1=O` has an AbA/analogue ratio [7] of less than 0.016.
